ChEMBL document CHEMBL2321871, “A novel class of oral direct renin inhibitors: highly potent 3,5-disubstituted piperidines bearing a tricyclic p3-p1 pharmacophore” (J Med Chem, 2013)
Blank lines part the entries; values can stand above or below the compound they belong to.

Legend:
[1] = tested on: Rattus norvegicus; assay: Antihypertensive activity in po dosed telemetered hypertensive double-transgenic rat model expressing human renin and angiotensinogen assessed as reduction of mean arterial blood pressure; format: functional, organism-based; conditions: Artery
Summary of the method: (§1)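 Telemetered hypertensive double-transgenic rats given a single oral dose (6 or 30 mg/kg); mean arterial blood pressure monitored for maximal reduction from pre-treatment baseline and time to 50% recovery to baseline.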

[2] = target: T1, Renin (Homo sapiens, UniProt P00797); assay: Inhibition of human recombinant renin using fluorescence-quenched (RE(EDANS)IHPFHLVIHTK(Dabcyl)R as substrate incubated for 1 hr prior to substrate addition measured after 1 hr by fluorescence polarization assay
T1 sequence (P00797 whole entry): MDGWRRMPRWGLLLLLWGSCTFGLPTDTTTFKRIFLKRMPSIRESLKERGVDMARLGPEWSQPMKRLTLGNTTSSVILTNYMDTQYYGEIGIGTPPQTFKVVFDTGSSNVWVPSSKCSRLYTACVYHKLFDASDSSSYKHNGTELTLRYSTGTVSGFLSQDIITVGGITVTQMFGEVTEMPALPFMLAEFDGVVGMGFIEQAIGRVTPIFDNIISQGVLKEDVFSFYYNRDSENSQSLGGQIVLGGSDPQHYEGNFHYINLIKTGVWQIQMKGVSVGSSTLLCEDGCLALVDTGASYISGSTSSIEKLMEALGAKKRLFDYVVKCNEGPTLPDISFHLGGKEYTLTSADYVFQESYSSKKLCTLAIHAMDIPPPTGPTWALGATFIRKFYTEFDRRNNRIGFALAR

[3] = target: T2, Renin (Homo sapiens) (UniProt P00797); assay: Inhibition of human recombinant renin using fluorescence-quenched (RE(EDANS)IHPFHLVIHTK(Dabcyl)R as substrate at 100 uM incubated for 1 hr prior to substrate addition measured after 1 hr by fluorescence polarization assay
T2 sequence (whole entry): T1 sequence (P00797 whole entry)

[4] = target: T1, Renin; assay: Binding affinity to human recombinant renin by NMR titration analysis
[5] = Half life in Sprague-Dawley rat at 2 mg/kg, iv and 6 mg/kg, po by HPLC analysis; format: ADME, organism-based; conditions: in vivo
Summary of the method: (§2)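 Fed Sprague–Dawley rats dosed at 2 mg/kg i.v. and 6 mg/kg p.o.; plasma levels followed over 24 h to derive oral AUC(0-24 h), Cmax, t1/2, plasma clearance, Vdss and oral bioavailability.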

[6] = Oral bioavailability in Sprague-Dawley rat at 6 mg/kg by HPLC analysis; format: ADME, organism-based; conditions: in vivo; summary of the method: as §2
[7] = tested on: Rattus norvegicus; assay: Antihypertensive activity in telemetered hypertensive double-transgenic rat model expressing human renin angiotensinogen assessed as time required for 50 % recovery at 30 mg/kg, po; format: functional; summary of the method: as §1
[8] = target: Cytochrome P450 3A4 (Homo sapiens, UniProt P08684); assay: Time dependent inhibition of CYP3A4 (unknown origin); format: ADME; conditions: TDE = time-dependent effect
[9] = target: T3, Beta-secretase 2 (Homo sapiens, UniProt Q9Y5Z0); assay: Inhibition of human recombinant BACE2 expressed in baculovirus-infected SF9 cells using fluorescence-quenched RE(EDANS)-EVNLDAEF-K(DABSYL)-R as substrate incubated for 1 hr prior to substrate addition measured after 1 hr by fluorescence polarization assay
T3 sequence (Q9Y5Z0 whole entry): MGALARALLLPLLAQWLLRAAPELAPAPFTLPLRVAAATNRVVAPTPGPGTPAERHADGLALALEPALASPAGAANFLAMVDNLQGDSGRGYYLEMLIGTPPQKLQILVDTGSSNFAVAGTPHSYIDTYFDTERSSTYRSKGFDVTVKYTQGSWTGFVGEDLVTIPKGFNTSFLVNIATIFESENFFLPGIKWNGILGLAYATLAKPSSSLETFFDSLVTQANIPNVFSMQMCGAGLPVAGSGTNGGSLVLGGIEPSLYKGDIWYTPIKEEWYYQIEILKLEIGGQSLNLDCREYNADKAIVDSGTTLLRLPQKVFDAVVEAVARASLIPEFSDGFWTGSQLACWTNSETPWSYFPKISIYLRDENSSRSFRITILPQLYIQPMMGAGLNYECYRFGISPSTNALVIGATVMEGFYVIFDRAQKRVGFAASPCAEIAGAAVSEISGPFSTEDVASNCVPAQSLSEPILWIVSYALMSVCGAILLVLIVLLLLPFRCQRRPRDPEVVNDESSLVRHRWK

[10] = tested on: Rattus norvegicus; assay: Antihypertensive activity in telemetered hypertensive double-transgenic rat model expressing human renin and angiotensinogen assessed as reduction of mean arterial blood pressure at 30 mg/kg, po; format: functional, Artery; summary of the method: as §1
[11] = tested on: Rattus norvegicus; assay: Antihypertensive activity in telemetered hypertensive double-transgenic rat model expressing human renin and angiotensinogen assessed as reduction of mean arterial blood pressure at 6 mg/kg, po; format: functional, Artery; summary of the method: as §1
[12] = target: Cathepsin D (Homo sapiens, UniProt P07339); assay: Inhibition of human recombinant cathepsin D expressed in baculovirus-infected SF9 cells using fluorescence-quenched Ac-E-D(EDANS)-KPILFFRLG-K(Dabcyl)-E-Amid as substrate incubated for 1 hr prior to substrate addition measured after 1 hr by fluorescence polarization assay
[13] = target: Beta-secretase 1 (Homo sapiens, UniProt P56817); assay: Inhibition of human recombinant BACE1 expressed in baculovirus-infected SF9 cells using fluorescence-quenched RE(EDANS)-EVNLDAEF-K(DABSYL)-R as substrate incubated for 1 hr prior to substrate addition measured after 1 hr by fluorescence polarization assay
[14] = Volume of distribution at steady state in Sprague-Dawley rat at 2 mg/kg, iv and 6 mg/kg, po by HPLC analysis; format: ADME, organism-based; conditions: in vivo, read-out: Vdss; summary of the method: as §2
[15] = Inhibition of human recombinant pepsin A expressed in Escherichia coli using fluorescence-quenched Dabcyl-E-R-Nle-F-L-S-F-P-EDANS as substrate incubated for 1 hr prior to substrate addition measured after 1 hr by fluorescence polarization assay
[16] = tested on: Rattus norvegicus; assay: Antihypertensive activity in telemetered hypertensive double-transgenic rat model expressing human renin angiotensinogen assessed as time required for 50 % recovery at 6 mg/kg, po; format: functional; summary of the method: as §1
[17] = Plasma clearance in Sprague-Dawley rat at 2 mg/kg, iv and 6 mg/kg, po by HPLC analysis; format: ADME, organism-based; summary of the method: as §2
[18] = Cmax in Sprague-Dawley rat at 6 mg/kg, po by HPLC analysis; format: ADME, organism-based; parameters: dose 6 mg/kg, route oral; conditions: in vivo; summary of the method: as §2
[19] = target: T4, Cathepsin E (Homo sapiens, UniProt P14091); assay: Inhibition of human recombinant cathepsin E expressed in Escherichia coli using fluorescence-quenched Ac-E-D(EDANS)-KPILFFRLG-K(Dabcyl)-E-Amid as substrate incubated for 1 hr prior to substrate addition measured after 1 hr by fluorescence polarization assay
T4 sequence (P14091 whole entry): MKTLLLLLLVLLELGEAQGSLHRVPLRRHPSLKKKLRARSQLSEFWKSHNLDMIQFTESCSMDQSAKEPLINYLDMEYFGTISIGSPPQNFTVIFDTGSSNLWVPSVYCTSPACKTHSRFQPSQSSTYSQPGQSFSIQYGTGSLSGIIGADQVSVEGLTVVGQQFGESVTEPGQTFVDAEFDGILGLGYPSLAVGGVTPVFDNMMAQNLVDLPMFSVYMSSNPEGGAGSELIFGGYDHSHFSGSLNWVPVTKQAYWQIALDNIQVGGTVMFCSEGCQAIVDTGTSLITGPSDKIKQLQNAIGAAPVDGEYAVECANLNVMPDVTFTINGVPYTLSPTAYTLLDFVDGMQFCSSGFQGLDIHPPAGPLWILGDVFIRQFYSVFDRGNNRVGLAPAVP

[20] = target: T1, Renin; assay: Inhibition of human plasma renin
[21] = AUC (0 to 24 hrs) in Sprague-Dawley rat at 6 mg/kg, po by HPLC analysis; format: ADME, organism-based; parameters: time < 24 hr, dose 6 mg/kg, route oral; conditions: plasma; summary of the method: as §2
[22] = target: T5, Gastricsin (Homo sapiens, UniProt P20142); assay: Inhibition of human recombinant pepsin C expressed in Escherichia coli using fluorescence-quenched Dabcyl-E-R-Nle-F-L-S-F-P-EDANS as substrate incubated for 1 hr prior to substrate addition measured after 1 hr by fluorescence polarization assay
T5 sequence (P20142 whole entry): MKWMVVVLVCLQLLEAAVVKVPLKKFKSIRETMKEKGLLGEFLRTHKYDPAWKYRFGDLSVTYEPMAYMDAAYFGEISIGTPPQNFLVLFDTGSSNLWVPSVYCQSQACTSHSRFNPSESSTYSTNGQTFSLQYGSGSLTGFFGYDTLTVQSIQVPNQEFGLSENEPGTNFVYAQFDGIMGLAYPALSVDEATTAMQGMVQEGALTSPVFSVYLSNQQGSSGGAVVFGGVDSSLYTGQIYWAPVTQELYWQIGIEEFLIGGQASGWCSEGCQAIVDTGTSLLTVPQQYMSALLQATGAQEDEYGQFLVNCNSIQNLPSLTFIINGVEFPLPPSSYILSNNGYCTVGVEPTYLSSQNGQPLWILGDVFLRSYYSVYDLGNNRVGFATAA

Chain of Cathepsin D (P07339 65-162 limits assumed): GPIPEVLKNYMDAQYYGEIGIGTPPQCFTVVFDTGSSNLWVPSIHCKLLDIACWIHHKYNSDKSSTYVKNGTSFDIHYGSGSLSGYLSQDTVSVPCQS
Chain of Cathepsin D (P07339 169-412 limits assumed): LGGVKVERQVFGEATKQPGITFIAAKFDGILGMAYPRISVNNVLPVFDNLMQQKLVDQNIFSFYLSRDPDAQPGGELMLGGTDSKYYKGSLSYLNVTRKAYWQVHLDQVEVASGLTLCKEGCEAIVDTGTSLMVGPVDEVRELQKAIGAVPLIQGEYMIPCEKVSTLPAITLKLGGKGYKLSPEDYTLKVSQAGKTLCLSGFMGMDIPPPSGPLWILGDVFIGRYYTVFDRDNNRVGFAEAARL
Chain of Beta-secretase 1 (P56817 whole entry): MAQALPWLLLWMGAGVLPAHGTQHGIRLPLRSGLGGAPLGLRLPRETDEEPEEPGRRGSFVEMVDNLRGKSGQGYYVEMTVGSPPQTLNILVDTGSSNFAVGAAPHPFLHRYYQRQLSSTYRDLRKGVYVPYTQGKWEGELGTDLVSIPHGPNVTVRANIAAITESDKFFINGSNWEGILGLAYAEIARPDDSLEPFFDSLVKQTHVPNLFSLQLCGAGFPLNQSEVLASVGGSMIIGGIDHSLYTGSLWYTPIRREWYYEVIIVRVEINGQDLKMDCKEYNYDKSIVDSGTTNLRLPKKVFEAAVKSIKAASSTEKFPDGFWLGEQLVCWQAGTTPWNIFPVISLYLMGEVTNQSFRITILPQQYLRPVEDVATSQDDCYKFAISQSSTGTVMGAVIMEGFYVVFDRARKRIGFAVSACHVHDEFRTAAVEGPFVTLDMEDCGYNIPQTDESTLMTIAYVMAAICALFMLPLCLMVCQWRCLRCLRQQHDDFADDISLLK
Chain of Cytochrome P450 3A4 (P08684 whole entry): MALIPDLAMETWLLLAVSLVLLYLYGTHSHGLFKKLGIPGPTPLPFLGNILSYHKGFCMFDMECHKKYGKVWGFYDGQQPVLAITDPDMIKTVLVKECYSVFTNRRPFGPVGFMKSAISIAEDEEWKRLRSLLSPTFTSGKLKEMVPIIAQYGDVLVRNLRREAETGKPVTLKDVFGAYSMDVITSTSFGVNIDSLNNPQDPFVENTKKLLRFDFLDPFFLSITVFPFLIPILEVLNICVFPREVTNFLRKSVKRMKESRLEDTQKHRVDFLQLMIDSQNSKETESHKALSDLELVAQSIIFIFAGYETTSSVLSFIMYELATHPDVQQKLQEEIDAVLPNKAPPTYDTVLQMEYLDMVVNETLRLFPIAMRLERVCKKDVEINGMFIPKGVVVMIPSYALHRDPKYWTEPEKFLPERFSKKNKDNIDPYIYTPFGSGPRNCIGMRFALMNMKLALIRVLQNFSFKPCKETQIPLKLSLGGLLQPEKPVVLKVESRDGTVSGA

Structure (SMILES): COCCCCC1(CNC(=O)[C@@H]2CNC[C@H](NS(=O)(=O)c3ccc(C)cc3)C2)c2ccccc2Oc2ccccc21 [listing 1 of 2 here]
Activity [1]: Dose-dependent effect

Structure (SMILES): O=C(NCC1c2ccccc2Oc2ccccc21)C1CCCNC1 (racemic)
inhibition [3]: 0%

Structure (SMILES): COCCCCC1(CNC(=O)C2CCCNC2)c2ccccc2Oc2ccccc21 (racemic)
IC50 [2]: 4000 nM

Structure (SMILES): Cc1ccc(S(=O)(=O)N[C@@H]2CNC[C@H](C(=O)NCC(c3ccccc3)c3ccccc3)C2)cc1
IC50 [2]: > 30000 nM

Structure (SMILES): OC(CC1c2ccccc2Sc2ccccc21)CN1CCCC1 (racemic)
Kd [4]: > 500000 nM
IC50 [2]: > 100000 nM

Structure (SMILES): Cc1ccc(S(=O)(=O)N[C@H]2CNC[C@@H](C(=O)NCC(c3ccccc3)c3ccccc3)C2)cc1 (racemic)
IC50 [2]: 1200 nM

Structure (SMILES): CC(O)CN1CC2c3ccccc3Nc3ccccc3C2C1 (racemic)
Kd [4]: > 500000 nM
IC50 [2]: > 100000 nM

Now from value to compound, other results behind:

IC50 [2]: 90 nM
Structure (SMILES): Cc1ccc(S(=O)(=O)N[C@H]2CNC[C@@H](C(=O)NCC3c4ccccc4Oc4ccccc43)C2)cc1 (racemic)

IC50 [2]: 500 nM
Structure (SMILES): COCCCCC1(CNC(=O)[C@H]2CNC[C@@H](NS(=O)(=O)c3ccc(C)cc3)C2)c2ccccc2Oc2ccccc21

half-life [5]: 2.3 h
bioavailability [6]: 18%
inhibition (INH) [8]: tde
IC50 [9]: > 30000 nM
IC50 [12]: > 30000 nM
IC50 [13]: > 30000 nM
Vd [14]: 5.3 L/kg
IC50 [15]: > 30000 nM
clearance [17]: 43.3 mL/min/kg
Cmax [18]: 222 nM
IC50 [19]: > 30000 nM
IC50 [20]: 25 nM
AUC(0-t) at 24 h [21]: 0.75 µM·h
IC50 [2]: 3 nM
IC50 [22]: > 30000 nM
Structure (SMILES): COCCCCC1(CNC(=O)[C@@H]2CNC[C@H](NS(=O)(=O)c3ccc(C)cc3)C2)c2ccccc2Oc2ccccc21 [listing 2 of 2 here]
Time [7]: 7.8 h
Activity [10]: 58 mmHg
Activity [11]: 28 mmHg
Time [16]: 3.1 h

IC50 [2]: 500 nM
Structure (SMILES): Cc1ccc(S(=O)(=O)N[C@H]2CNC[C@@H](C(=O)NCC(c3ccccc3)c3ccccc3)C2)cc1

IC50 [2]: 4 nM
Structure (SMILES): COCCCCC1(CNC(=O)[C@@H]2CNC[C@H](NS(=O)(=O)c3ccc(C)cc3)C2)c2ccccc2Oc2ccccc21 (racemic)
